Tests used:
SK-MEL-28 = assay: Cytotoxicity against human SK-MEL-28 cells assessed as cell growth at 10^-5 M after 48 hrs by SRB assay; format: functional; conditions: SK-MEL-28, 48 h, read-out: Activity
Outline: (§1)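 NCI-60 one-dose screen across nine tumour subpanels. Each agent added once at 10^-5 M, cultures incubated 48 h. Endpoint is sulforhodamine B protein staining read spectrophotometrically. Output is percent growth of treated cells relative to untreated controls.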

SK-MEL-5 = assay: Cytotoxicity against human SK-MEL-5 cells assessed as cell growth at 10^-5 M after 48 hrs by SRB assay; format: functional; conditions: SK-MEL-5, 48 h, read-out: Activity; outline: as §1
[1] = Induction of nitric oxide release in phosphate buffer at pH 7.4 at 0.1 mM after 2 hrs by Griess method in presence of 0.5 mM of N-acetylcysteine; format: physicochemical; conditions: pH 7.4, 2 h, 100 µM
Outline: (§2)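 Compound in DMF diluted to final 10^-4 M in 1:1 50 mM phosphate buffer pH 7.4/MeOH with 5×10^-4 M N-acetylcysteine, 37 °C. Aliquot mixed with Griess reagent, 10 min at room temperature, A546 read. Nitrite quantified against sodium nitrite standards (10–80 nmol/mL); NO expressed as mol/mol. n = 4 reaction mixtures per compound.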

HCT-15 = assay: Cytotoxicity against human HCT15 cells assessed as cell growth at 10^-5 M after 48 hrs by SRB assay; format: functional; conditions: HCT-15, 48 h, read-out: Activity
Outline: (§3)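 NCI 60-cell-line primary one-dose screen across nine tumour subpanels. Compound added at a single concentration of 10^-5 M and cultures incubated 48 h. Endpoint was sulforhodamine B protein staining read spectrophotometrically, with growth expressed as percent of untreated control cells.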

SF-295 = assay: Cytotoxicity against human SF295 cells assessed as cell growth at 10^-5 M after 48 hrs by SRB assay; format: functional; conditions: SF-295, 48 h, read-out: Activity; outline: as §3
ACHN = assay: Cytotoxicity against human ACHN cells assessed as cell growth at 10^-5 M after 48 hrs by SRB assay; format: functional; conditions: read-out: Activity; outline: as §3
A549 = assay: Cytotoxicity against human A549 cells assessed as cell growth at 10^-5 M after 48 hrs by SRB assay; format: functional; conditions: A549, 48 h, read-out: Activity; outline: as §3
MDA-MB-231 = assay: Cytotoxicity against human MDA-MB-231 cells assessed as cell growth at 10^-5 M after 48 hrs by SRB assay; format: functional; conditions: MDA-MB-231, 48 h, read-out: Activity; outline: as §3
UACC-62 = assay: Cytotoxicity against human UACC62 cells assessed as cell growth at 10^-5 M after 48 hrs by SRB assay; format: functional; conditions: UACC-62, 48 h, read-out: Activity; outline: as §1
DU-145 = assay: Cytotoxicity against human DU145 cells assessed as cell growth at 10^-5 M after 48 hrs by SRB assay; format: functional; conditions: DU-145, 48 h, read-out: Activity; outline: as §3
UO-31 = assay: Cytotoxicity against human UO31 cells assessed as cell growth at 10^-5 M after 48 hrs by SRB assay; format: functional; conditions: UO-31, 48 h, read-out: Activity; outline: as §1
[2] = Induction of nitric oxide release in phosphate buffer at pH 7.4 at 0.1 mM after 6 hrs by Griess method in presence of 0.5 mM of N-acetylcysteine; format: physicochemical; conditions: pH 7.4, 6 h, 100 µM; outline: as §2
OVCAR-4 = assay: Cytotoxicity against human OVCAR4 cells assessed as cell growth at 10^-5 M after 48 hrs by SRB assay; format: functional; conditions: OVCAR-4, 48 h, read-out: Activity; outline: as §3
OVCAR-5 = assay: Cytotoxicity against human OVCAR5 cells assessed as cell growth at 10^-5 M after 48 hrs by SRB assay; format: functional; conditions: OVCAR-5, 48 h, read-out: Activity; outline: as §3
MOLT-4 = assay: Cytotoxicity against human MOLT4 cells assessed as cell growth at 10^-5 M after 48 hrs by SRB assay; format: functional; conditions: MOLT-4, 48 h, read-out: Activity; outline: as §3
UACC-257 = assay: Cytotoxicity against human UACC257 cells assessed as cell growth at 10^-5 M after 48 hrs by SRB assay; format: functional; conditions: UACC-257, 48 h, read-out: Activity; outline: as §1
[3] = Induction of nitric oxide release in phosphate buffer at pH 7.4 at 0.1 mM after 5 hrs by Griess method in presence of 0.5 mM of N-acetylcysteine; format: physicochemical; conditions: pH 7.4, 5 h, 100 µM; outline: as §2
Rattus norvegicus [4] = assay: Antiinflammatory activity in albino rat assessed as inhibition of carrageenan-induced paw edema at 0.28 mmol/kg, po after 1 hr relative to control; format: functional
Outline: (§4)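 Adult male albino rats (120–140 g), four per group, fasted 24 h with water allowed. Test agent suspended in 0.5% w/v aqueous CMC and given orally at 0.28 mmol/kg; controls received CMC alone. After 30 min, 0.1 mL fresh 1% carrageenan in saline was injected subplantar into the right hind paw and saline into the left. Paw thickness was measured by Vernier caliper; % inhibition = [(VR−VL)control − (VR−VL)treated]/(VR−VL)control ×100. Mean ± SEM, one-way ANOVA.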

SNB-19 = assay: Cytotoxicity against human SNB19 cells assessed as cell growth at 10^-5 M after 48 hrs by SRB assay; format: functional; conditions: SNB-19, 48 h, read-out: Activity; outline: as §1
K562 = assay: Cytotoxicity against human K562 cells assessed as cell growth at 10^-5 M after 48 hrs by SRB assay; format: functional; conditions: K562, 48 h, read-out: Activity; outline: as §3
Rattus norvegicus [5] = assay: Antiinflammatory activity in albino rat assessed as inhibition of carrageenan-induced paw edema at 0.28 mmol/kg, po after 4 hrs relative to control; format: functional; outline: as §4
SF-539 = assay: Cytotoxicity against human SF539 cells assessed as cell growth at 10^-5 M after 48 hrs by SRB assay; format: functional; conditions: SF-539, 48 h, read-out: Activity; outline: as §3
BT-549 = assay: Cytotoxicity against human BT549 cells assessed as cell growth at 10^-5 M after 48 hrs by SRB assay; format: functional; conditions: BT-549, 48 h, read-out: Activity; outline: as §3
OVCAR-3 = assay: Cytotoxicity against human OVCAR3 cells assessed as cell growth at 10^-5 M after 48 hrs by SRB assay; format: functional; conditions: OVCAR-3, 48 h, read-out: Activity; outline: as §3
RXF 393 = assay: Cytotoxicity against human RXF393 cells assessed as cell growth at 10^-5 M after 48 hrs by SRB assay; format: functional; conditions: RXF 393, 48 h, read-out: Activity; outline: as §3
MCF7 = assay: Cytotoxicity against human MCF7 cells assessed as cell growth at 10^-5 M after 48 hrs by SRB assay; format: functional; conditions: MCF7, 48 h, read-out: Activity; outline: as §3
CAKI-1 = assay: Cytotoxicity against human CAKI-1 cells assessed as cell growth at 10^-5 M after 48 hrs by SRB assay; format: functional; conditions: CAKI-1, 48 h, read-out: Activity; outline: as §3
Rattus norvegicus [6] = assay: Gastrointestinal toxicity in albino rat assessed as ulcer index at 0.28 mmol/kg, po (reference value: 0.60 +/- 0.05); format: organism-based; conditions: in vivo
Rattus norvegicus [7] = assay: Antiinflammatory activity in albino rat assessed as inhibition of carrageenan-induced paw edema at 0.28 mmol/kg, po after 5 hrs relative to control; format: functional; outline: as §4
COLO 205 = assay: Cytotoxicity against human COLO205 cells assessed as cell growth at 10^-5 M after 48 hrs by SRB assay; format: functional; conditions: COLO 205, 48 h, read-out: Activity; outline: as §3

SMILES: COc1cc(-c2nnc(SC/C(=N/O)c3ccccc3)n2-c2ccccc2)cc(OC)c1OC
- growth at 10 µM (SK-MEL-28): 90.3%
- growth at 10 µM (SK-MEL-5): 84.6%
- Activity [1]: 0.11 mol/mol
- growth at 10 µM (HCT-15): 99.1%
- growth at 10 µM (SF-295): 93.1%
- growth at 10 µM (ACHN): 99.3%
- growth at 10 µM (A549): 94.7%
- growth at 10 µM (MDA-MB-231): 93.7%
- growth at 10 µM (UACC-62): 84%
- growth at 10 µM (DU-145): 123%
- growth at 10 µM (UO-31): 69.5%
- Activity [2]: 0.15 mol/mol
- growth at 10 µM (OVCAR-4): 84.8%
- growth at 10 µM (OVCAR-5): 115%
- growth at 10 µM (MOLT-4): 81.7%
- growth at 10 µM (UACC-257): 102%
- Activity [3]: 0.16 mol/mol
- inhibition in vivo at 280 µmol/kg (Rattus norvegicus [4]): 61%
- growth at 10 µM (SNB-19): 95.2%
- growth at 10 µM (K562): 85.2%
- inhibition in vivo at 280 µmol/kg (Rattus norvegicus [5]): 76%
- growth at 10 µM (SF-539): 102%
- growth at 10 µM (BT-549): 85.3%
- growth at 10 µM (OVCAR-3): 114%
- growth at 10 µM (RXF 393): 105%
- growth at 10 µM (MCF7): 101%
- growth at 10 µM (CAKI-1): 79%
- UI (Rattus norvegicus [6]): 5.52
- inhibition in vivo at 280 µmol/kg (Rattus norvegicus [7]): 68%
- growth at 10 µM (COLO 205): 108%
